Test results reported in ChEMBL document CHEMBL2086380 (J Med Chem, 2012).
≈ marks a conversion by molar mass, not a printed value. Calls of active or inactive are those of the source. The rule behind the calls is not given here.

How the values were obtained:
Cytochrome P450 2C19 = Cytochrome P450 2C19 (Homo sapiens, UniProt P33261); test: Inhibition of CYP2C19; type: ADME
A-375 [1] = test: Antiproliferative activity against human A375 cells after 72 hrs by CellTiterGlo assay; details: A-375, 72 h
Cytochrome P450 2C9 = Cytochrome P450 2C9 (Homo sapiens, UniProt P11712); test: Inhibition of CYP2C9; type: ADME
Cytochrome P450 2C9, sequence (P11712 whole entry): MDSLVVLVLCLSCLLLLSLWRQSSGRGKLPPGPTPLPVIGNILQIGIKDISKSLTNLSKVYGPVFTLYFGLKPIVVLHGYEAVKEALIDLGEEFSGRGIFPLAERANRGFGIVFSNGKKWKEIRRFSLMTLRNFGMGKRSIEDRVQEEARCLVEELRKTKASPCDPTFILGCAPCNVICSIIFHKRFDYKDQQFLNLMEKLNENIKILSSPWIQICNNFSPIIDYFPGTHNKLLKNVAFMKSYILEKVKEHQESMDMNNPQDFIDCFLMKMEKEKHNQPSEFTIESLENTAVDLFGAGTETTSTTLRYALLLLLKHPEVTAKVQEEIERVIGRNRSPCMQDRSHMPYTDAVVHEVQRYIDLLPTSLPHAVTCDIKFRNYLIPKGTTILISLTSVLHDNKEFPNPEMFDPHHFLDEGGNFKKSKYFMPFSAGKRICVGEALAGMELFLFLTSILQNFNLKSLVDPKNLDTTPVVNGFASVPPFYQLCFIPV

HCT-116 [2] = test: Antiproliferative activity against human HCT116 cells after 72 hrs by CellTiterGlo assay; details: HCT-116, 72 h
[3] = Half life in mouse at 25 mg/kg, po; type: ADME, organism-based; design: dose 25 mg/kg, route oral; details: in vivo
[4] = Clearance in rat at 1 mg/kg, iv; type: ADME, organism-based; design: dose 1 mg/kg, route intravenous; details: in vivo
[5] = AUC in rat at 5 mg/kg, po; type: ADME, organism-based; design: dose 5 mg/kg, route oral; details: plasma
Method in brief: (§1)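 Oral PK: rat dosed 5 mg/kg PO as solution; mouse dosed 25 mg/kg PO as suspension. Plasma AUC (μM·h) and bioavailability F (%) determined.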

[6] = Half life in rat at 1 mg/kg, iv; type: ADME, organism-based; design: dose 1 mg/kg, route intravenous; details: in vivo
Rattus norvegicus [7] = test: Drug metabolism in rat assessed as hydroxamate cleavage at 5 mg/kg, po; type: ADME, organism-based; design: dose 5 mg/kg, route oral; details: in vivo
HCT-116 [8] = test: Antitumor activity against human HCT116 cells xenografted in nude nu/nu mouse assessed as tumor growth inhibition at 5 mg/kg, po administered QD for 3 weeks relative to vehicle-treated control; type: functional
Method in brief: (§2)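 HCT116 colorectal xenografts in nude mice; animals randomized, dosed orally once daily for 3 weeks at 5, 25 or 75 mg/kg vs vehicle. Tumor volume and body weight tracked; animals euthanized at tumor volume >2000 mm³ or body weight loss >20%.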

[9] = Half life in mouse at 1 mg/kg, iv; type: ADME, organism-based; design: dose 1 mg/kg, route intravenous; details: in vivo
Rattus norvegicus [10] = species on record: Rattus norvegicus; test: Unbound clearance in rat; type: ADME, organism-based; details: in vivo
HCT-116 [11] = test: Antitumor activity against human HCT116 cells xenografted in nude nu/nu mouse assessed as tumor growth inhibition at 25 and 75 mg/kg, po administered QD for 3 weeks relative to vehicle-treated; type: functional, organism-based; design: dose 75 mg/kg; method in brief: as §2
[12] = Clearance in mouse at 1 mg/kg, iv; type: ADME, organism-based; design: dose 1 mg/kg, route intravenous; details: in vivo
Mus musculus [13] = test: Inhibition of MEK-mediated ERK1/2 Thr185/Tyr187 phosphorylation in human HCT116 cells xenografted in nude nu/nu mouse at 25 mg/kg, po administered as single dose after 8 hrs relative to vehicle-treated control; type: functional; details: HCT-116, 8 h
[14] = Permeability from apical to basal side of MDCK cells; type: ADME, cell-based, Canis lupus familiaris; details: dog, read-out: permeability
Method in brief: (§3)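 MDCK monolayer permeability measured in A→B and B→A directions, expressed as ×10⁻⁶ cm/s; efflux ratio taken as B:A over A:B.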

Mus musculus [15] = test: Oral bioavailability in mouse at 25 mg/kg; type: ADME, organism-based; details: in vivo; method in brief: as §1
[16] = AUC in rat at 1 mg/kg, iv; type: ADME, organism-based; design: dose 1 mg/kg, route intravenous; details: plasma
[17] = Solubility of the compound in fasted state simulated intestinal fluid; type: physicochemical
Method in brief: (§4)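 Solubility measured in aqueous buffer at pH 6.5 and in fasted-state simulated intestinal fluid (FASSIF), expressed in […].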

[18] = Plasma protein binding in rat; type: ADME, cell-free; details: read-out: PPB (converted)
[19] = Solubility of the compound at pH 6.5; type: physicochemical; details: buffer; method in brief: as §4
Mus musculus [20] = test: (§5) AUC in mouse at 1 mg/kg, iv; type: ADME, organism-based, Plasma; design: dose 1 mg/kg, route intravenous; details: in vivo
Mus musculus [21] = test: Toxicity in nude nu/nu mouse bearing human HCT116 xenograft assessed as body weight loss at 5 mg/kg, po administered QD for 3 weeks relative to vehicle-treated; type: organism-based; design: dose 5 mg/kg, route oral; details: in vivo, 504 h; method in brief: as §2
[22] = Permeability from basal to apical side of MDCK cells; type: ADME, cell-based, Canis lupus familiaris; details: dog, read-out: permeability; method in brief: as §3
Rattus norvegicus [23] = test: Unbound AUC in po dosed rat; type: ADME, organism-based; details: in vivo
Mus musculus [24] = test: Toxicity in nude nu/nu mouse bearing human HCT116 xenograft assessed as body weight loss at 75 mg/kg, po administered QD for 3 weeks relative to vehicle-treated; type: organism-based; design: dose 75 mg/kg, route oral; details: in vivo, 504 h; method in brief: as §2
[25] = Plasma protein binding in mouse; type: ADME, cell-free; details: read-out: PPB (converted)
Rattus norvegicus [26] = test: Drug metabolism in rat assessed as glucuronidation at 5 mg/kg, po; type: ADME, organism-based; design: dose 5 mg/kg, route oral; details: in vivo
[27] = Oral bioavailability in rat at 5 mg/kg; type: ADME, organism-based; details: in vivo; method in brief: as §1
Mus musculus [28] = test: (§6) AUC in mouse at 25 mg/kg, po; type: ADME, organism-based, Plasma; design: dose 25 mg/kg, route oral; details: in vivo; method in brief: as §1
[29] = Volume of distribution at steady state in rat at 1 mg/kg, iv; type: ADME, organism-based; design: dose 1 mg/kg, route intravenous; details: in vivo, read-out: Vdss
[30] = Volume of distribution at steady state in mouse at 1 mg/kg, iv; type: ADME, organism-based; design: dose 1 mg/kg, route intravenous; details: in vivo, read-out: Vdss
A-375 [31] = test: Ratio of EC50 for human HCT116 cells to EC50 for human A375 cells; type: functional
[32] = molecular target: T1, Dual specificity mitogen-activated protein kinase kinase 1 (Homo sapiens, UniProt Q02750); test: Inhibition of MEK1-mediated ERK1 phosphorylation after 30 mins by HTRF assay
T1 sequence (Q02750 whole entry): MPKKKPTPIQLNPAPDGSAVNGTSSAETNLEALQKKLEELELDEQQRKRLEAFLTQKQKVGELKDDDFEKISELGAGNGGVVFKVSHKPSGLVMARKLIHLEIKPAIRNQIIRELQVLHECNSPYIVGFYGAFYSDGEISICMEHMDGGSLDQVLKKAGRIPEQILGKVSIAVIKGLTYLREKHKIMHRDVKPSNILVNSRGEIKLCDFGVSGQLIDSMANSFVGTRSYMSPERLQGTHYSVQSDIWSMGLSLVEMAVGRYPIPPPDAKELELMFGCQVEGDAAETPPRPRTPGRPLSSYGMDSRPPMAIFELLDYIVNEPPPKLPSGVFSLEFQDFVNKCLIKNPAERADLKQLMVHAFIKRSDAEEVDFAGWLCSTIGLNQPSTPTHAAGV

[33] = molecular target: T1, Dual specificity mitogen-activated protein kinase kinase 1; test: Inhibition of MEK1-mediated ERK1 phosphorylation in human HCT116 cells after 2 hrs by immunofluorescence high content imaging
[34] = molecular target: T1, Dual specificity mitogen-activated protein kinase kinase 1; test: Inhibition of MEK1-mediated ERK1 phosphorylation in human A375 cells after 2 hrs by immunofluorescence high content imaging
[35] = Ratio of EC50 for human A375 cells to IC50 for MEK1-mediated ERK1 phosphorylation; design: species or system A-375
[36] = Ratio of EC50 for human HCT116 cells to IC50 for MEK1-mediated ERK1 phosphorylation; design: species or system HCT-116
[37] = Efflux ratio of permeability from basal to apical to apical to basal side of MDCK cells; type: ADME, cell-based, Canis lupus familiaris; details: dog; method in brief: as §3
[38] = as §5; type: ADME, organism-based, Plasma; design: dose 1 mg/kg, route intravenous; details: plasma
[39] = as §6; type: ADME, organism-based, Plasma; design: dose 25 mg/kg, route oral; details: plasma; method in brief: as §1

Cytochrome P450 2C19, sequence (P33261 whole entry): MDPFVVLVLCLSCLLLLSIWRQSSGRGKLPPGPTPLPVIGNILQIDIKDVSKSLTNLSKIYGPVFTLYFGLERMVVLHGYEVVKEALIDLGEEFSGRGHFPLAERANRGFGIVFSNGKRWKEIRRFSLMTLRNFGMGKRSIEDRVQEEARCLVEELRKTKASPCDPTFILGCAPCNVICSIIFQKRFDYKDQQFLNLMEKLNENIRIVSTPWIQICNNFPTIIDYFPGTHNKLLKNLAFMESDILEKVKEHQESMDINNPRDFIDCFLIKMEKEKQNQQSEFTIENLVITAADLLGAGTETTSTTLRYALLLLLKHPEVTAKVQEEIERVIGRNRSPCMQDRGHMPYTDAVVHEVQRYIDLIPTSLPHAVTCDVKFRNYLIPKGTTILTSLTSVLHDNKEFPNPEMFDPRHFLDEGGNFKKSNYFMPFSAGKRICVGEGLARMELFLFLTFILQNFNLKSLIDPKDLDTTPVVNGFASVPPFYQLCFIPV

With `O=C(NOCCO)c1ccc2cnsc2c1Nc1ccc(I)cc1F` the “inhibition (INH)” value (Cytochrome P450 2C19) was “Not Active”, the EC50 (A-375 [1]) was 7 nM and the “inhibition (INH)” value (Cytochrome P450 2C9) was “Not Active”. It also gave an EC50 (HCT-116 [2]) of 44 nM.
For `O=C(NOCCO)c1ccc2[nH]ncc2c1Nc1ccc(I)cc1F`, the half-life [3] was 2.9 h, the clearance [4] was 36 mL/min/kg and the AUC [5] was 1.06 µM·h. The half-life [6] was 1.4 h, the Drug metabolism (Rattus norvegicus [7]) was “Active” and the inhibition in vivo at 5 mg/kg (HCT-116 [8]; HCT-116, 504 h, read-out: GI) was 94%. For the same compound, the half-life [9] was 0.6 h, the CL free (Rattus norvegicus [10]) was 923 mL/min/kg and the “growth inhibition (GI)” value (HCT-116 [11]) was “Active”. The clearance [12] was 88 mL/min/kg, the EC50 (A-375 [1]) was 2 nM and the inhibition in vivo at 25 mg/kg (Mus musculus [13]) was 70%. It also gave a Papp A→B [14] of 9.9 ×10⁻⁶ cm/s, an F (Mus musculus [15]) of 94% and an AUC [16] of 1.01 µM·h. It also gave a solubility [17] of 180 µg/mL (≈ 395 µM), a fraction unbound [18] of 0.039 and a solubility [19] of 80 µg/mL (≈ 175 µM). For the same compound, the AUC (Mus musculus [20]) was 0.41 µM·h, the Activity (Mus musculus [21]) was “Non-toxic” and the Papp B→A [22] was 13.8 ×10⁻⁶ cm/s. For the same compound, the fAUC (Rattus norvegicus [23]) was 0.04 µM·h, the Activity (Mus musculus [24]) was 10% and the EC50 (HCT-116 [2]) was 16 nM. For the same compound, the fraction unbound [25] was 0.03, the Drug metabolism (Rattus norvegicus [26]) was “Active” and the bioavailability [27] was 21%. For the same compound, the AUC (Mus musculus [28]) was 1.96 µM·h, the Vd [29] was 2.4 L/kg and the Vd [30] was 2 L/kg.
`O=C(NOCCO)c1ccc2[nH]ncc2c1Nc1ccc(Br)cc1F` showed a clearance [4] of 54 mL/min/kg, an AUC [5] of 1.29 µM·h and a half-life [6] of 0.36 h. For the same compound, the “Ratio EC50” value (A-375 [31]) was 8, the IC50 [32] was 125 nM and the EC50 (A-375 [1]) was 19 nM. The AUC [16] was 0.75 µM·h, the fraction unbound [18] was 0.035 and the EC50 [33] was 3.4 nM. For the same compound, the EC50 (HCT-116 [2]) was 193 nM, the EC50 [34] was 6.4 nM and the bioavailability [27] was 34%. It also gave a Ratio [35] of 0.15, a Vd [29] of 1.5 L/kg and a Ratio [36] of 1.5.
`O=C(NCCCO)c1ccc2[nH]ncc2c1Nc1ccc(I)cc1F` showed an IC50 [32] greater than 10000 nM.
In the case of `O=C(NOCC1CC1)c1ccc2[nH]ncc2c1Nc1ccc(I)cc1F`, the EC50 (A-375 [1]) is reported as 9 nM and the EC50 (HCT-116 [2]) is reported as 127 nM.
For `O=C(NOC[C@H](O)CO)c1ccc2[nH]ncc2c1Nc1ccc(I)cc1F`, the IC50 [32] was 15 nM, the EC50 (A-375 [1]) was 12 nM and the Papp A→B [14] was 2 ×10⁻⁶ cm/s. For the same compound, the Papp B→A [22] was 7.1 ×10⁻⁶ cm/s, the EC50 [33] was 0.4 nM and the EC50 (HCT-116 [2]) was 31 nM. The EC50 [34] was 3.7 nM, the Ratio [35] was 0.8 and the efflux ratio [37] was 3.5. The Ratio [36] was 2.
`O=C(NOC[C@H](O)CO)c1ccc2cnsc2c1Nc1ccc(I)cc1F` showed a clearance [4] of 15 mL/min/kg, an AUC [5] of 5.7 µM·h and a half-life [6] of 1.6 h. The CL free (Rattus norvegicus [10]) was 1875 mL/min/kg, the IC50 [32] was 20 nM and the EC50 (A-375 [1]) was 10 nM. It also gave an AUC [16] of 2.2 µM·h, a fraction unbound [18] of 0.008 and a fAUC (Rattus norvegicus [23]) of 0.046 µM·h. The EC50 [33] was 0.9 nM, the EC50 (HCT-116 [2]) was 62 nM and the EC50 [34] was 1.1 nM. The bioavailability [27] was 51%, the Ratio [35] was 0.47 and the Vd [29] was 0.97 L/kg. The Ratio [36] was 2.9.
`CCONC(=O)c1ccc2[nH]ncc2c1Nc1ccc(I)cc1F` showed an IC50 [32] of 93 nM, an EC50 (A-375 [1]) of 4.9 nM and an EC50 [33] of 1.3 nM. It also gave an EC50 (HCT-116 [2]) of 132 nM and an EC50 [34] of 2.4 nM.
For `C[C@H](O)CONC(=O)c1oc2c(F)cncc2c1Nc1ccc(I)cc1F`, the Activity (HCT-116 [8]) was “Active”, the “Ratio EC50” value (A-375 [31]) was 8 and the half-life [9] was 2.3 h. It also gave a clearance [12] of 7.7 mL/min/kg, an IC50 [32] of 35 nM and an EC50 (A-375 [1]) of 23 nM. The F (Mus musculus [15]) was 173%, the AUC [38] was 4.42 µM·h and the EC50 [33] was 4 nM. The EC50 (HCT-116 [2]) was 175 nM, the fraction unbound [25] was 0.016 and the EC50 [34] was 7.2 nM. For the same compound, the Ratio [35] was 0.65, the AUC [39] was 192 µM·h and the Vd [30] was 0.71 L/kg. For the same compound, the Ratio [36] was 5.
For `O=C(NOC[C@H](O)CO)c1oc2ccncc2c1Nc1ccc(I)cc1F`, the EC50 (A-375 [1]) was 264 nM and the EC50 (HCT-116 [2]) was 314 nM.
